In ChEMBL document CHEMBL1136773, “Bridged bicyclic cores containing a 1,1-diarylethylene motif are high-affinity subtype-selective ligands for the estrogen receptor” (J Med Chem, 2003):

Legend:
[1] = biological target: T1, Estrogen receptor (Homo sapiens) (UniProt P03372); experiment: Transcriptional antagonistic efficacy agains ER alpha at 10e-6 M by cotransfection in HEC-1 cells; format: functional, cell-based
T1 sequence (whole entry): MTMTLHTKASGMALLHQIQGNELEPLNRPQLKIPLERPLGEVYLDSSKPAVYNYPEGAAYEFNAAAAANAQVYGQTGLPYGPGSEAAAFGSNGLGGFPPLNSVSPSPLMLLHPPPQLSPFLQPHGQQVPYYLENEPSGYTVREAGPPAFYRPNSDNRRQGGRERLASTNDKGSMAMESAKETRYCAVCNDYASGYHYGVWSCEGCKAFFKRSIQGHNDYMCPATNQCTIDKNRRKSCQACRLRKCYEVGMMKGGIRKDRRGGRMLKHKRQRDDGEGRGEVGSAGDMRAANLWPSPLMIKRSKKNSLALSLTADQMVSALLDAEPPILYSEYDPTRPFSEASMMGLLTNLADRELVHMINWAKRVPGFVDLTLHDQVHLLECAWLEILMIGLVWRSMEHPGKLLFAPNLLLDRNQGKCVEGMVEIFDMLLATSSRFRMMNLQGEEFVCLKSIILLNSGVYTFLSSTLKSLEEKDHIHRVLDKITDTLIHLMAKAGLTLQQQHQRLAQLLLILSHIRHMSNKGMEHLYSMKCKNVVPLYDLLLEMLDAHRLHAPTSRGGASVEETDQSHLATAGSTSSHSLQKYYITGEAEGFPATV
How it was run: (§1)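 Cotransfection in HEC-1 cells as for agonism: ERα or ERβ vector, 2ERE-pS2-Luc reporter, β-galactosidase control, lipofectin for 5 h. Ligand at 10^-6 M was given together with 10^-9 M estradiol for 24 h. Luciferase activity was normalized to β-galactosidase and expressed relative to 10^-9 M estradiol alone, set at 100%.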

[2] = biological target: T1, Estrogen receptor (Homo sapiens); experiment: Binding affinity for purified human Estrogen receptor alpha was determined using a competitive radiometric binding assay with [3H]estradiol
[3] = biological target: T1, Estrogen receptor (Homo sapiens); experiment: Transcriptional agonistic efficacy against ER alpha at 10e-8 M by cotransfection in HEC-1 cells; format: functional, cell-based
How it was run: (§2)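 HEC-1 cells were grown in charcoal dextran-treated calf serum medium without phenol red. They were lipofected for 5 h at 37 °C with ERα or ERβ expression vector, 2ERE-pS2-Luc reporter and pCMV β-galactosidase control. Agonist screen used 10^-8 and 10^-6 M ligand for 24 h. Read-out is luciferase corrected by β-galactosidase, expressed as % of the 10^-9 M estradiol response.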

[4] = biological target: Estrogen receptor beta (Homo sapiens) (UniProt Q92731); experiment: Transcriptional agonistic efficacy against ER beta at 10e-6 M was determined by cotransfection in HEC-1 cells; format: functional, cell-based; how it was run: as §2
Chain of Estrogen receptor beta (Homo sapiens) (Q92731 whole entry): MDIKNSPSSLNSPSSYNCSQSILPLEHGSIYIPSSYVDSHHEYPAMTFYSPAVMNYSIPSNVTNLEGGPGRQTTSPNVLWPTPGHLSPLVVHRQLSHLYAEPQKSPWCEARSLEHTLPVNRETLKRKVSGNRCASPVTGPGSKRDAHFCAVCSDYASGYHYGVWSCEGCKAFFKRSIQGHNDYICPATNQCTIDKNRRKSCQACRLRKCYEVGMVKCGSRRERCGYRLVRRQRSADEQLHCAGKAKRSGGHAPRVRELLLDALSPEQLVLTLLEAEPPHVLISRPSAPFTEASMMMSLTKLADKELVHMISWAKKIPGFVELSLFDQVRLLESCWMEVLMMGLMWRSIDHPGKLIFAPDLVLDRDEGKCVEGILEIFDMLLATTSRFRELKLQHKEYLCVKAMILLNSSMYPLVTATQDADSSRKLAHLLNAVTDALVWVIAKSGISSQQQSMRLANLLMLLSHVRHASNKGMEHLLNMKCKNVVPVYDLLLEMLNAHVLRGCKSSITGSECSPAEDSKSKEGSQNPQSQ

[5] = biological target: Estrogen receptor beta (Homo sapiens) (UniProt Q92731); experiment: Binding affinity for purified human Estrogen receptor beta was determined using a competitive radiometric binding assay with estradiol
[6] = biological target: Estrogen receptor beta (Homo sapiens) (UniProt Q92731); experiment: Transcriptional antagonistic efficacy against ERbeta at 10e-6 M by cotransfectio in HEC-1 cells; format: functional, cell-based; how it was run: as §1
[7] = biological target: Estrogen receptor beta (Homo sapiens) (UniProt Q92731); experiment: Transcriptional agonistic efficacy against ER beta at 10e-8 M by cotransfection in HEC-1 cells; format: functional, cell-based; how it was run: as §2
[8] = biological target: T1, Estrogen receptor (Homo sapiens); experiment: Transcriptional agonistic efficacy against ER alpha at 10e-6 M by cotransfection in HEC-1 cells; format: functional, cell-based; how it was run: as §2
[9] = biological target: Estrogen receptor (Homo sapiens) (UniProt Q92731+P03372); experiment: Ratio of binding affinity for purified human estrogen beta receptors to that of binding affinity for purified human estrogen alpha receptors.
[10] = biological target: Estrogen receptor beta (Homo sapiens) (UniProt Q92731); experiment: Binding affinity for purified human Estrogen receptor beta by displacement of [3H]estradiol

Efficacy [1] [%] | RBA [2] [%] | Efficacy [3] [%] | Efficacy [4] [%] | RBA [5] [%] | Efficacy [6] [%] | Efficacy [7] [%] | Efficacy [8] [%] | Ratio [9] | RBA [10] [%] | Compound
38 | 108 | 15 | 2 | 187 | 2 | 2 | 20 | 1.7 |  | Oc1ccc(C(=C2C3CCCC2CCC3)c2ccc(O)c(O)c2)cc1
65 | 40 | 58 | 10 |  | 16 | 7 | 63 | 1.3 | 52 | Oc1ccc(C(=C2C3CCCC2CCC3)c2ccc(F)cc2)cc1
 | 3.2 |  |  | 9 |  |  |  | 2.8 |  | Oc1ccc(C(c2ccc(O)cc2)C2CCCCC2)cc1
43 | 0.31 | 1 | 4 | 0.25 | 78 | 2 | 6 | 0.81 |  | Oc1ccc(C2(c3ccc(O)cc3)C3CCCC2CCC3)cc1
 | 46 |  |  | 89 |  |  |  | 1.9 |  | Oc1ccc(C(=C2C3CCCC2CCC3)c2cccc(O)c2)cc1
40 | 15 | 16 | 50 | 13 | 55 | 21 | 41 | 0.87 |  | Oc1ccc(C(c2ccc(O)cc2)C2C3CCCC2CCC3)cc1 (stereo not drawn)
83 | 31 | 71 | 17 | 35 | 22 | 8 | 80 | 1.1 |  | Oc1ccc(C(=C2C3CCCC2CCC3)c2ccccc2)cc1
21 | 57 | 24 | 4 | 189 | 4 | 3 | 28 | 3.3 |  | CC12CCC(CC1=C(c1ccc(O)cc1)c1ccc(O)cc1)C2(C)C (stereo not drawn)
30 | 9 | 1 | 1 | 13 | 15 | 1 | 4 | 1.4 |  | CC1(C)CC(=C(c2ccc(O)cc2)c2ccc(O)cc2)C[C@]2(C)C(C)(C)[C@H]3CC[C@@]12C3
18 | 10 | 5 | 3 | 8 | 13 | 2 | 11 | 0.8 |  | CC12CCC(C1)C(C)(C)C2=C(c1ccc(O)cc1)c1ccc(O)cc1 (stereo not drawn)
19 | 243 | 20 | 2 | 317 | 2 | 2 | 20 | 1.3 |  | Oc1ccc(C(=C2C3CC4CC(C3)CC2C4)c2ccc(O)cc2)cc1
35 | 97 | 27 | 2 | 125 | 2 | 2 | 26 | 1.3 |  | Oc1ccc(C(=C2CC3CC2C2CCCC32)c2ccc(O)cc2)cc1 (stereo not drawn)
32 | 47 | 25 | 3 | 211 | 3 | 3 | 22 | 4.5 |  | Oc1ccc(C(=C2CC3CCC2C3)c2ccc(O)cc2)cc1 (stereo not drawn)
22 | 68 | 9 | 3 | 334 | 4 | 2 | 12 | 4.9 |  | Oc1ccc(C(=C2CCCCC2)c2ccc(O)cc2)cc1
23 | 513 | 25 | 2 |  | 2 | 2 | 22 | 0.59 | 301 | Oc1ccc(C(=C2C3CCCC2CCC3)c2ccc(O)cc2)cc1
